Measurements published in paper PMC9530961 (Molecular Therapy. Nucleic Acids, 2022).

Tests used:
CSNK2A1 mRNA [1] = assay: qPCR gene silencing in CAOV3 cells; type: cell-based; conditions: CAOV3, 80:1 N:P ratio, 48 h
Outline: (§1)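 Cells were seeded at 50,000/well and treated with peptide complexes of CSNK2A1-targeting or non-targeting siRNA at increasing N:P ratios in McCoy's 5A/DMEM with 10% FBS. Medium was replaced after a PBS wash at 24 h, for 48 h total. CSNK2A1 mRNA was quantified by TaqMan qRT-PCR with 18S as reference.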

[2] = test system: MCF10a breast epithelial cells; assay: Cell viability of healthy cells; type: cell-based; conditions: 48 h
RNase A = target: T1, RNase A (Bos taurus, UniProt P61823); assay: Protection of siRNA from RNase A degradation, agarose gel electrophoresis; type: in vitro ADME; conditions: complexes with siNT, 5 μg/mL RNase A, 37°C, 1 h, 6% SDS
T1 sequence (P61823 27-150): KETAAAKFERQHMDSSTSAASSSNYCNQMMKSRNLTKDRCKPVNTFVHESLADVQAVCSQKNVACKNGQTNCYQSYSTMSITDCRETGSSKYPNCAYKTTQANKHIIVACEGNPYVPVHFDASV
Outline: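 Non-targeting siRNA (10 μM solution) was mixed with each peptide (10 μM solution in RNase-free water) at several N:P ratios and held 20 min at room temperature. Complexes or free siRNA were left untreated or exposed to 5 μg/mL RNase A at 37°C for 1 h, then dissociated with 6% SDS. Samples were run on 2% agarose at 100 V, ethidium bromide-stained and imaged for intact siRNA.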

CSNK2A1 mRNA [3] = assay: qPCR gene silencing in OVCAR3 cells; type: cell-based; conditions: 48 h, 10% FBS
Outline: as §1

With “WEADIVADIVWDIVADIVAGGG-(d)RRRRRRRRR [DIV3W]” as the substance, how does the “CSNK2A1 mRNA knockdown, maximum” value (CSNK2A1 mRNA [1]) read?
Its value is 80%.

And the “cytotoxic effects on healthy cells” value [2]?
The value was “no cytotoxic effects were observed”.

What about the “siRNA degradation after incubation with RNase A” value (RNase A) of the same substance?
The value was “Minimal degradation”.

Which “CSNK2A1 mRNA silencing efficacy” value (CSNK2A1 mRNA [3]; OVCAR3, siCSNK2A1 complex at 80:1 versus siNT complex) does the source give for “WEADIVADIVHDIVADIVAGGG-(d)RRRRRRRRR [DIV3H]” here?
Its value is 72%.

With WEADIVADIVADIVAGGG-(d)RRRRRRRRR [DIVA3] as the substance, how does the “CSNK2A1 mRNA silencing efficacy” value (CSNK2A1 mRNA [3]; OVCAR3, siCSNK2A1 complex at 60:1 versus siNT complex) read?
The value was 47%.
